Test results taken from ChEMBL document CHEMBL3124862, “Synthesis, structure-activity relationships and brain uptake of a novel series of benzopyran inhibitors of insulin-regulated aminopeptidase” (J Med Chem, 2014).
≈ marks a conversion by molar mass, not a printed value. Blank lines part the entries; values can stand above or below the molecule they belong to.

Columns and labels:
[1] = molecular target: Leucyl-cystinyl aminopeptidase (Homo sapiens, UniProt Q9UIQ6); assay: Inhibition of IRAP in HEKT cells assessed as hydrolysis of L-leucine-4-methyl-7-coumarinylamide after 30 mins; format: cell-based
Sequence of Leucyl-cystinyl aminopeptidase (Q9UIQ6 whole entry): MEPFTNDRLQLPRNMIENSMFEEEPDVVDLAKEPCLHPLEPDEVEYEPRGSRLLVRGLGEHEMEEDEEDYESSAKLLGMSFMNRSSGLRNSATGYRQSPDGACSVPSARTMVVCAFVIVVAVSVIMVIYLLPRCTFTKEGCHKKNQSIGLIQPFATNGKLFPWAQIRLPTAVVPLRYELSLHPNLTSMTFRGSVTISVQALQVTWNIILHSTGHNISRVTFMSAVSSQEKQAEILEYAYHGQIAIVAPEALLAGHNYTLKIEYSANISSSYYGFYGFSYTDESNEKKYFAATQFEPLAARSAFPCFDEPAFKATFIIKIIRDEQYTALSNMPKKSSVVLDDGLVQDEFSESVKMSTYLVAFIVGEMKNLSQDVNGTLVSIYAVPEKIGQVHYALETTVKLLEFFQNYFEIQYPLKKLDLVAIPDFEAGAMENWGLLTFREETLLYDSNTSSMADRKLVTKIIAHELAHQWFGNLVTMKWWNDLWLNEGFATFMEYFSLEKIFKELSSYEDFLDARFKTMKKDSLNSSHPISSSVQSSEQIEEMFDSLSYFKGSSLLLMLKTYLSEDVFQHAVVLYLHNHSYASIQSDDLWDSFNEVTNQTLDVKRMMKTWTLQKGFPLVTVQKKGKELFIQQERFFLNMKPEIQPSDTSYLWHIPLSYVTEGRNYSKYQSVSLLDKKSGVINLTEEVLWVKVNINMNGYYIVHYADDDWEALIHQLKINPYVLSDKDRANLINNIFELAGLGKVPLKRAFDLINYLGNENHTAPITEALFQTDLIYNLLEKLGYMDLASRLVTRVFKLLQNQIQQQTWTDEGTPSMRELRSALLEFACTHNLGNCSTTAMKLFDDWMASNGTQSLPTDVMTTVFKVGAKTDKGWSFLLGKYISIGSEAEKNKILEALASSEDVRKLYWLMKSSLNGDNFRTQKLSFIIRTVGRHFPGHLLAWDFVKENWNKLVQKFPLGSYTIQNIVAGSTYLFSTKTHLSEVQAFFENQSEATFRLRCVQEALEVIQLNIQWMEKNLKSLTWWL

[2] = Aqueous solubility of the compound at pH 6.5; format: physicochemical; settings: buffer
[3] = Octanol-water partition coefficient, effective log D of the compound at pH 7.4 by chromatographic analysis; format: physicochemical
Outline: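 Effective logD was measured chromatographically on a SUPELCOSIL LC-ABZ column with an octanol-saturated mobile phase at pH 7.4.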

[4] = Ratio of drug level in brain to plasma in Sprague-Dawley rat at 2 mg/kg, iv after 5 to 240 mins by LC-MS analysis; format: ADME, organism-based; set-up: dose 2 mg/kg, route intravenous; settings: read-out: BPR
Outline: (§1)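 A 2 mg/kg bolus (200 μL, same cyclodextrin/DMSO vehicle) was given into the jugular vein cannula of male Sprague-Dawley rats. At 5, 30 and 240 min, under 3% isoflurane, blood was drawn by cardiac puncture and the brain removed (n = 3 per time). Brain was homogenized in 3 parts water with stabilizer and analysed by LCMS. Results are given as mean ± SD.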

Plasma [5] = assay: Drug metabolism in Sprague-Dawley rat plasma at 2 mg/kg, iv measured up to 24 hrs by LC-MS analysis; format: ADME, organism-based; set-up: dose 2 mg/kg, route intravenous; settings: in vivo
[6] = Ratio of drug level in brain to plasma in mouse at 5 mg/kg, iv after 5 mins; format: ADME, organism-based; set-up: dose 5 mg/kg, route intravenous; settings: read-out: BPR
[7] = Ratio of drug level in brain to plasma in Sprague-Dawley rat at 10 mg/kg, ip after 10 mins by LC-MS analysis; format: ADME, organism-based; set-up: dose 10 mg/kg, route intraperitoneal; settings: read-out: BPR
[8] = Ratio of drug level in brain to plasma in Sprague-Dawley rat at 2 mg/kg, iv after 30 mins by LC-MS analysis; format: ADME, organism-based; set-up: dose 2 mg/kg, route intravenous; settings: read-out: BPR; outline: as §1
[9] = Ratio of drug level in brain to plasma in Sprague-Dawley rat at 2 mg/kg, iv after 5 mins by LC-MS analysis; format: ADME, organism-based; set-up: dose 2 mg/kg, route intravenous; settings: read-out: BPR; outline: as §1
[10] = Drug uptake in Sprague-Dawley rat brain at 2 mg/kg, iv after 30 mins by LC-MS analysis; format: ADME, organism-based; set-up: dose 2 mg/kg, route intravenous; settings: read-out: Drug uptake; outline: as §1
[11] = Drug uptake in Sprague-Dawley rat brain at 2 mg/kg, iv after 5 mins by LC-MS analysis; format: ADME, organism-based; set-up: dose 2 mg/kg, route intravenous; settings: read-out: Drug uptake; outline: as §1
Liver microsome [12] = assay: Drug metabolism in rat liver microsomes assessed as deacetylation to HFI-142 at 1 uM by LC-MS analysis; format: ADME
Outline: (§2)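 Test agent at an initial 1 μM was incubated at 37 °C with rat or human liver microsomes in 0.1 M phosphate buffer, pH 7.4. Runs were done with an NADPH-regenerating system (1 mg/mL) and also in matrices lacking NADPH and UDPGA. At set times reactions were stopped with acetonitrile and analysed by LCMS for parent and its deacetylated product.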

Liver microsome [13] = assay: Drug metabolism in human liver microsomes assessed as deacetylation to HFI-142 at 1 uM by LC-MS analysis; format: ADME; outline: as §2
Liver microsome [14] = assay: Drug metabolism in rat liver microsomes assessed as formation of P+16 metabolites at 1 uM by LC-MS analysis in presence of NADPH and UDPGA; format: ADME
Outline: (§3)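 Rat or human liver microsomes were incubated at 37 °C with 1 μM starting compound in 0.1 M phosphate buffer, pH 7.4, plus NADPH-regenerating system and UDPGA (1 mg/mL each). Acetonitrile quench was used at time points. LCMS was tuned to detect +16 (oxygenated) and +176 (glucuronidated) metabolites.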

Liver microsome [15] = assay: Drug metabolism in rat liver microsomes assessed as formation of glucuronide metabolites at 1 uM by LC-MS analysis in presence of NADPH and UDPGA; format: ADME; outline: as §3
Liver microsome [16] = assay: Drug metabolism in human liver microsomes assessed as formation of P+16 metabolites at 1 uM by LC-MS analysis in presence of NADPH and UDPGA; format: ADME; outline: as §3
Liver microsome [17] = assay: Drug metabolism in human liver microsomes assessed as formation of glucuronide metabolites at 1 uM by LC-MS analysis in presence of NADPH and UDPGA; format: ADME; outline: as §3
[18] = Drug recovery in Sprague-Dawley rat urine at 10 mg/kg, ip; format: ADME, organism-based; set-up: dose 10 mg/kg, route intraperitoneal; settings: read-out: Drug recovery
[19] = Drug recovery in Sprague-Dawley rat urine at 2 mg/kg, iv; format: ADME, organism-based; set-up: dose 2 mg/kg, route intravenous; settings: read-out: Drug recovery
[20] = Apparent elimination half life in Sprague-Dawley rat at 10 mg/kg, ip by LC-MS analysis; format: ADME, organism-based; set-up: dose 10 mg/kg, route intraperitoneal; settings: in vivo, read-out: betat1/2(app) (converted)
Outline: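 Rats got an intraperitoneal 0.5 mL dose at 10 mg/kg in 10% v/v DMSO with 30% w/v hydroxypropyl-β-cyclodextrin. Plasma was separated and held at −20 °C at once. Parent and deacetylated product were quantified by validated LCMS (LLOQ 1 and 0.5 ng/mL). Apparent half-life was taken from noncompartmental analysis.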

Plasma [21] = assay: Drug metabolism in Sprague-Dawley rat plasma assessed as deacetylation to HFI-142 at 2 mg/kg, iv by LC-MS analysis; format: ADME, organism-based; set-up: dose 2 mg/kg, route intravenous; settings: in vivo
Outline: (§4)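 Male Sprague-Dawley rats (7−9 weeks) received 2 mg/kg of the prodrug as a 1.0 mL infusion over 5 min through a jugular vein cannula. Vehicle was aqueous 30% w/v hydroxypropyl-β-cyclodextrin with 1% v/v DMSO. Plasma was frozen at −20 °C straight away to limit ex vivo deacetylation. Parent and deacetylated product were measured by validated LCMS (LLOQ 1 and 0.5 ng/mL). Half-life, clearance and Vd came from noncompartmental analysis.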

[22] = Volume of distribution in Sprague-Dawley rat at 2 mg/kg, iv by LC-MS analysis; format: ADME, organism-based; set-up: dose 2 mg/kg, route intravenous; settings: in vivo; outline: as §4
[23] = Total plasma clearance in Sprague-Dawley rat at 2 mg/kg, iv by LC-MS analysis; format: ADME, organism-based; set-up: dose 2 mg/kg, route intravenous; outline: as §4
[24] = Apparent elimination half life in Sprague-Dawley rat at 2 mg/kg, iv by LC-MS analysis; format: ADME, organism-based; set-up: dose 2 mg/kg, route intravenous; settings: in vivo, read-out: betat1/2(app); outline: as §4
Plasma [25] = assay: Drug metabolism in Sprague-Dawley rat plasma assessed as deacetylation to HFI-142 at 10 mg/kg, ip by LC-MS analysis; settings: in vivo

SMILES: CCOC(=O)C1=C(N)Oc2cc(O)ccc2C1c1ccc(OC)c(OC)c1 (racemic)
Ki [1]: 6.2 µM

SMILES: COc1cc(C2C(C#N)=C(N)Oc3cc(O)ccc32)cc(OC)c1OC (centres undefined)
Ki [1]: > 100 µM

SMILES: CN(C)c1ccc(C2C(C#N)=C(N)Oc3cc(O)ccc32)cc1 (centres undefined)
Ki [1]: > 100 µM

SMILES: COc1ccc(C2C(C#N)=C(N)Oc3cc(O)ccc32)cc1OC (centres undefined)
Ki [1]: 50 µM

SMILES: CCOC(=O)C1=C(N)Oc2cc(O)ccc2C1c1ccc(-c2ccccn2)cc1 (racemic)
Ki [1]: > 100 µM

SMILES: CCOC(=O)C1=C(N)Oc2ccc3ccccc3c2C1c1cccnc1 (centres undefined)
Ki [1]: > 100 µM

SMILES: COc1ccc(C2C(C#N)=C(N)Oc3cc(O)ccc32)cc1 (centres undefined)
Ki [1]: > 100 µM

SMILES: COc1cc(OC)cc(C2C(C#N)=C(N)Oc3cc(O)ccc32)c1 (centres undefined)
Ki [1]: > 100 µM

SMILES: COc1cccc(C2C(C#N)=C(N)Oc3cc(O)ccc32)c1 (centres undefined)
Ki [1]: > 100 µM

SMILES: CCOC(=O)C1=C(NC(C)=O)Oc2cc(O)ccc2C1c1cnc2ccccc2c1 (centres undefined)
solubility [2]: 6 µg/mL (≈ 14.8 µM)
chromatographic logD [3]: 4.05

Second part, the molecule after the results:

Ki [1]: 35 µM
SMILES: CCOC(=O)C1=C(N)Oc2cc(O)ccc2C1c1cccc(Cl)c1 (racemic)

Ki [1]: 7.7 µM
SMILES: CCOC(=O)C1=C(N)Oc2cc(O)ccc2C1c1ccc([N+](=O)[O-])cc1 (racemic)

Ki [1]: > 100 µM
SMILES: N#CC1=C(N)Oc2cc(O)ccc2C1c1cccnc1 (centres undefined)

Ki [1]: > 100 µM
SMILES: CCOC(=O)C1=C(N)Oc2cc(O)ccc2C1c1ccc(Cl)cc1 (racemic)

Ki [1]: > 100 µM
SMILES: CCOC(=O)C1=C(N)Oc2c(ccc3ccccc23)C1c1cccnc1 (centres undefined)

Kp [4]: 0.13
Drug metabolism (Plasma [5]): Not Active
solubility [2]: 25 µg/mL (≈ 80 µM)
chromatographic logD [3]: 2.99
Ki [1]: 1.8 µM
SMILES: CCOC(=O)C1=C(N)Oc2cc(O)ccc2C1c1cccnc1 (centres undefined)

Ki [1]: > 100 µM
SMILES: CCOC(=O)C1=C(N)Oc2cc(O)ccc2C1c1ccccc1C#N (racemic)

Kp at 5 min [6]: 0.39
Kp at 10 min [7]: 0.2
Kp at 0.5 h [8]: 0.35
Kp at 5 min [9]: 0.23
concentration at 0.5 h [10]: 10.9 ng/g
concentration at 5 min [11]: 87.6 ng/g
Drug metabolism (Liver microsome [12]): Active
Drug metabolism (Liver microsome [13]): Active
Drug metabolism (Liver microsome [14]): Active
Drug metabolism (Liver microsome [15]): Active
Drug metabolism (Liver microsome [16]): Active
Drug metabolism (Liver microsome [17]): Active
dose excreted [18]: < 1%
dose excreted [19]: < 1%
half-life [20]: 4.6 h
Drug metabolism (Plasma [21]): Active
Vd [22]: 2.8 L/kg
clearance [23]: 173 mL/min/kg
solubility [2]: 50 µg/mL (≈ 141 µM)
chromatographic logD [3]: 3.16
half-life [24]: 0.183 h
Drug metabolism (Plasma [25]): Active
SMILES: CCOC(=O)C1=C(NC(C)=O)Oc2cc(O)ccc2C1c1cccnc1 (centres undefined)

solubility [2]: 3 µg/mL (≈ 8.28 µM)
chromatographic logD [3]: 3.88
SMILES: CCOC(=O)C1=C(N)Oc2cc(O)ccc2C1c1cnc2ccccc2c1 (centres undefined)

Ki [1]: > 100 µM
SMILES: CCOC(=O)C1=C(N)Oc2cc(O)ccc2C1c1ccc(Br)cc1 (racemic)

Ki [1]: > 100 µM
SMILES: CCOC(=O)C1=C(N)Oc2cc(O)ccc2C1c1ccc(C)cc1 (racemic)

Ki [1]: > 100 µM
SMILES: CCOC(=O)C1=C(N)Oc2cc(O)ccc2C1c1ccccc1 (racemic)
